Test results reported in ChEMBL document CHEMBL5058577, “EUbOPEN Chemogenomics Library 2 (Multiplex)” (2022).

Tested on: U2OS
Assay: Multiplex assay against U2OS
Assay type: toxicity, cell-based
Conditions: human
How it was run: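 Cells stained live at seeding with Hoechst33342, BioTracker Green Microtubule Cytoskeleton Dye, MitoTracker Red and Annexin V Alexa Fluor 680 were imaged on a CQ1 microscope at 37°C and 5% CO2 after compound addition. Their classification by CellPathfinder machine-learning gating ran from Hoechst high-intensity objects versus normal cells, to healthy, pyknosed or fragmented nuclei among normal cells, to mitotic or apoptotic among pyknosed cells. Tubulin, mitochondrial-mass and membrane-permeability phenotypes are per cents of healthy-nucleus cells.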

[1] = 12 h, 1 µM, compound concentration 1 uM, replicate 1
[2] = 12 h, 1 µM, compound concentration 1 uM, replicate 2
[3] = 12 h, 10 µM, compound concentration 10 uM, replicate 1
[4] = 12 h, 10 µM, compound concentration 10 uM, replicate 2
[5] = 24 h, 1 µM, compound concentration 1 uM, replicate 1
[6] = 24 h, 1 µM, compound concentration 1 uM, replicate 2
[7] = 24 h, 10 µM, compound concentration 10 uM, replicate 1
[8] = 24 h, 10 µM, compound concentration 10 uM, replicate 2
[9] = 48 h, 1 µM, compound concentration 1 uM, replicate 1
[10] = 48 h, 1 µM, compound concentration 1 uM, replicate 2
[11] = 48 h, 10 µM, compound concentration 10 uM, replicate 1
[12] = 48 h, 10 µM, compound concentration 10 uM, replicate 2

CCCC(CCC)C(=O)O [VALPROIC ACID]
Population Apoptotic (%) [1]: 72% | Population Fragmented Nuclei (%) [1]: 28% | Population Healthy Nuclei (%) [1]: 63% | Population Hoechst High Intensity Objects (%) [1]: 6% | Population Membrane Permeable-Phenotype (%) [1]: 9% | Population Mitochondria Different-Phenotype (%) [1]: 7% | Population Mitotic Cells (%) [1]: 27% | Population Normal (%) [1]: 93% | Population Pyknosed Nuclei (%) [1]: 8% | Population Tubulin-Different-Phenotype (%) [1]: 8% | Population Apoptotic (%) [2]: 66% | Population Fragmented Nuclei (%) [2]: 14% | Population Healthy Nuclei (%) [2]: 77% | Population Hoechst High Intensity Objects (%) [2]: 2% | Population Membrane Permeable-Phenotype (%) [2]: 8% | Population Mitochondria Different-Phenotype (%) [2]: 3% | Population Mitotic Cells (%) [2]: 33% | Population Normal (%) [2]: 97% | Population Tubulin-Different-Phenotype (%) [2]: 6% | Population Apoptotic (%) [3]: 77% | Population Fragmented Nuclei (%) [3]: 30% | Population Healthy Nuclei (%) [3]: 66% | Population Hoechst High Intensity Objects (%) [3]: 4% | Population Membrane Permeable-Phenotype (%) [3]: 6% | Population Mitochondria Different-Phenotype (%) [3]: 3% | Population Mitotic Cells (%) [3]: 22% | Population Normal (%) [3]: 95% | Population Pyknosed Nuclei (%) [3]: 3% | Population Tubulin-Different-Phenotype (%) [3]: 4% | Population Apoptotic (%) [4]: 85% | Population Fragmented Nuclei (%) [4]: 21% | Population Healthy Nuclei (%) [4]: 70% | Population Hoechst High Intensity Objects (%) [4]: 0% | Population Membrane Permeable-Phenotype (%) [4]: 4% | Population Mitochondria Different-Phenotype (%) [4]: 4% | Population Mitotic Cells (%) [4]: 14% | Population Normal (%) [4]: 100% | Population Pyknosed Nuclei (%) [4]: 7% | Population Apoptotic (%) [5]: 84% | Population Fragmented Nuclei (%) [5]: 24% | Population Healthy Nuclei (%) [5]: 66% | Population Hoechst High Intensity Objects (%) [5]: 6% | Population Membrane Permeable-Phenotype (%) [5]: 9% | Population Mitochondria Different-Phenotype (%) [5]: 6% | Population Mitotic Cells (%) [5]: 16% | Population Normal (%) [5]: 93% | Population Pyknosed Nuclei (%) [5]: 8% | Population Tubulin-Different-Phenotype (%) [5]: 9% | Population Apoptotic (%) [6]: 100% | Population Fragmented Nuclei (%) [6]: 17% | Population Healthy Nuclei (%) [6]: 74% | Population Hoechst High Intensity Objects (%) [6]: 3% | Population Mitochondria Different-Phenotype (%) [6]: 2% | Population Mitotic Cells (%) [6]: 0% | Population Normal (%) [6]: 96% | Population Tubulin-Different-Phenotype (%) [6]: 7% | Population Apoptotic (%) [7]: 83% | Population Fragmented Nuclei (%) [7]: 25% | Population Healthy Nuclei (%) [7]: 71% | Population Hoechst High Intensity Objects (%) [7]: 2% | Population Membrane Permeable-Phenotype (%) [7]: 4% | Population Mitochondria Different-Phenotype (%) [7]: 3% | Population Mitotic Cells (%) [7]: 16% | Population Normal (%) [7]: 97% | Population Pyknosed Nuclei (%) [7]: 3% | Population Tubulin-Different-Phenotype (%) [7]: 3% | Population Apoptotic (%) [8]: 100% | Population Fragmented Nuclei (%) [8]: 17% | Population Healthy Nuclei (%) [8]: 78% | Population Hoechst High Intensity Objects (%) [8]: 0% | Population Membrane Permeable-Phenotype (%) [8]: 8% | Population Mitochondria Different-Phenotype (%) [8]: 4% | Population Mitotic Cells (%) [8]: 0% | Population Normal (%) [8]: 100% | Population Pyknosed Nuclei (%) [8]: 4% | Population Tubulin-Different-Phenotype (%) [8]: 5% | Population Apoptotic (%) [9]: 76% | Population Fragmented Nuclei (%) [9]: 20% | Population Healthy Nuclei (%) [9]: 69% | Population Hoechst High Intensity Objects (%) [9]: 3% | Population Membrane Permeable-Phenotype (%) [9]: 7% | Population Mitochondria Different-Phenotype (%) [9]: 5% | Population Mitotic Cells (%) [9]: 23% | Population Normal (%) [9]: 96% | Population Pyknosed Nuclei (%) [9]: 9% | Population Tubulin-Different-Phenotype (%) [9]: 5% | Population Apoptotic (%) [10]: 91% | Population Fragmented Nuclei (%) [10]: 16% | Population Healthy Nuclei (%) [10]: 72% | Population Membrane Permeable-Phenotype (%) [10]: 8% | Population Mitotic Cells (%) [10]: 8% | Population Pyknosed Nuclei (%) [10]: 11% | Population Tubulin-Different-Phenotype (%) [10]: 6% | Population Apoptotic (%) [11]: 91% | Population Fragmented Nuclei (%) [11]: 20% | Population Healthy Nuclei (%) [11]: 71% | Population Hoechst High Intensity Objects (%) [11]: 2% | Population Membrane Permeable-Phenotype (%) [11]: 3% | Population Mitochondria Different-Phenotype (%) [11]: 2% | Population Mitotic Cells (%) [11]: 8% | Population Normal (%) [11]: 97% | Population Pyknosed Nuclei (%) [11]: 7% | Population Tubulin-Different-Phenotype (%) [11]: 1% | Population Apoptotic (%) [12]: 93% | Population Hoechst High Intensity Objects (%) [12]: 1% | Population Membrane Permeable-Phenotype (%) [12]: 9% | Population Mitotic Cells (%) [12]: 6% | Population Normal (%) [12]: 98% | Population Tubulin-Different-Phenotype (%) [12]: 4%

CCOc1c2c(c(OCC)c3ncccc13)CN(c1ccc(CS(=O)(=O)NC(=O)Cc3ccccc3OC)cc1C)C2=O
Population Apoptotic (%) [1]: 64% | Population Fragmented Nuclei (%) [1]: 22% | Population Healthy Nuclei (%) [1]: 70% | Population Hoechst High Intensity Objects (%) [1]: 2% | Population Membrane Permeable-Phenotype (%) [1]: 7% | Population Mitochondria Different-Phenotype (%) [1]: 3% | Population Mitotic Cells (%) [1]: 35% | Population Normal (%) [1]: 97% | Population Pyknosed Nuclei (%) [1]: 7% | Population Tubulin-Different-Phenotype (%) [1]: 2% | Total Cell Count [1]: 189 | Population Apoptotic (%) [2]: 100% | Population Fragmented Nuclei (%) [2]: 13% | Population Healthy Nuclei (%) [2]: 82% | Population Hoechst High Intensity Objects (%) [2]: 1% | Population Membrane Permeable-Phenotype (%) [2]: 9% | Population Mitotic Cells (%) [2]: 0% | Population Normal (%) [2]: 98% | Population Pyknosed Nuclei (%) [2]: 4% | Population Tubulin-Different-Phenotype (%) [2]: 6% | Total Cell Count [2]: 93 | Population Apoptotic (%) [3]: 81% | Population Fragmented Nuclei (%) [3]: 30% | Population Healthy Nuclei (%) [3]: 63% | Population Hoechst High Intensity Objects (%) [3]: 2% | Population Membrane Permeable-Phenotype (%) [3]: 5% | Population Mitochondria Different-Phenotype (%) [3]: 3% | Population Mitotic Cells (%) [3]: 18% | Population Normal (%) [3]: 97% | Population Pyknosed Nuclei (%) [3]: 6% | Population Tubulin-Different-Phenotype (%) [3]: 2% | Total Cell Count [3]: 248 | Population Apoptotic (%) [4]: 80% | Population Fragmented Nuclei (%) [4]: 21% | Population Healthy Nuclei (%) [4]: 75% | Population Membrane Permeable-Phenotype (%) [4]: 8% | Population Mitochondria Different-Phenotype (%) [4]: 6% | Population Mitotic Cells (%) [4]: 20% | Population Pyknosed Nuclei (%) [4]: 3% | Population Tubulin-Different-Phenotype (%) [4]: 3% | Total Cell Count [4]: 136 | Population Apoptotic (%) [5]: 80% | Population Fragmented Nuclei (%) [5]: 21% | Population Healthy Nuclei (%) [5]: 71% | Population Hoechst High Intensity Objects (%) [5]: 3% | Population Membrane Permeable-Phenotype (%) [5]: 4% | Population Mitochondria Different-Phenotype (%) [5]: 0% | Population Mitotic Cells (%) [5]: 20% | Population Normal (%) [5]: 96% | Population Pyknosed Nuclei (%) [5]: 6% | Population Tubulin-Different-Phenotype (%) [5]: 1% | Total Cell Count [5]: 235 | Population Apoptotic (%) [6]: 100% | Population Fragmented Nuclei (%) [6]: 19% | Population Healthy Nuclei (%) [6]: 76% | Population Hoechst High Intensity Objects (%) [6]: 1% | Population Membrane Permeable-Phenotype (%) [6]: 7% | Population Mitochondria Different-Phenotype (%) [6]: 4% | Population Mitotic Cells (%) [6]: 0% | Population Normal (%) [6]: 98% | Population Pyknosed Nuclei (%) [6]: 4% | Population Tubulin-Different-Phenotype (%) [6]: 4% | Total Cell Count [6]: 125 | Population Apoptotic (%) [7]: 76% | Population Fragmented Nuclei (%) [7]: 27% | Population Healthy Nuclei (%) [7]: 61% | Population Hoechst High Intensity Objects (%) [7]: 3% | Population Membrane Permeable-Phenotype (%) [7]: 6% | Population Mitochondria Different-Phenotype (%) [7]: 2% | Population Mitotic Cells (%) [7]: 23% | Population Normal (%) [7]: 96% | Population Pyknosed Nuclei (%) [7]: 10% | Population Tubulin-Different-Phenotype (%) [7]: 1% | Total Cell Count [7]: 285 | Population Apoptotic (%) [8]: 100% | Population Fragmented Nuclei (%) [8]: 17% | Population Healthy Nuclei (%) [8]: 76% | Population Hoechst High Intensity Objects (%) [8]: 0% | Population Mitotic Cells (%) [8]: 0% | Population Normal (%) [8]: 99% | Population Pyknosed Nuclei (%) [8]: 5% | Population Tubulin-Different-Phenotype (%) [8]: 5% | Total Cell Count [8]: 152 | Population Apoptotic (%) [9]: 85% | Population Fragmented Nuclei (%) [9]: 19% | Population Healthy Nuclei (%) [9]: 74% | Population Hoechst High Intensity Objects (%) [9]: 2% | Population Membrane Permeable-Phenotype (%) [9]: 3% | Population Mitochondria Different-Phenotype (%) [9]: 1% | Population Mitotic Cells (%) [9]: 15% | Population Normal (%) [9]: 97% | Population Pyknosed Nuclei (%) [9]: 5% | Population Tubulin-Different-Phenotype (%) [9]: 2% | Total Cell Count [9]: 344 | Population Apoptotic (%) [10]: 100% | Population Fragmented Nuclei (%) [10]: 17% | Population Healthy Nuclei (%) [10]: 79% | Population Hoechst High Intensity Objects (%) [10]: 4% | Population Membrane Permeable-Phenotype (%) [10]: 7% | Population Mitochondria Different-Phenotype (%) [10]: 3% | Population Mitotic Cells (%) [10]: 0% | Population Normal (%) [10]: 95% | Population Pyknosed Nuclei (%) [10]: 2% | Population Tubulin-Different-Phenotype (%) [10]: 5% | Total Cell Count [10]: 167 | Population Apoptotic (%) [11]: 91% | Population Fragmented Nuclei (%) [11]: 19% | Population Healthy Nuclei (%) [11]: 71% | Population Hoechst High Intensity Objects (%) [11]: 2% | Population Membrane Permeable-Phenotype (%) [11]: 5% | Population Mitochondria Different-Phenotype (%) [11]: 1% | Population Mitotic Cells (%) [11]: 8% | Population Normal (%) [11]: 97% | Population Pyknosed Nuclei (%) [11]: 9% | Population Tubulin-Different-Phenotype (%) [11]: 2% | Total Cell Count [11]: 385 | Population Apoptotic (%) [12]: 100% | Population Fragmented Nuclei (%) [12]: 18% | Population Healthy Nuclei (%) [12]: 74% | Population Membrane Permeable-Phenotype (%) [12]: 8% | Population Mitochondria Different-Phenotype (%) [12]: 4% | Population Mitotic Cells (%) [12]: 0% | Population Pyknosed Nuclei (%) [12]: 6% | Population Tubulin-Different-Phenotype (%) [12]: 3% | Total Cell Count [12]: 236
